Screening results deposited in PubChem by several laboratories.
p-CIP stab down: p/CIP-EGFP fusion destabilizers, primary screen, fluorescence, F442A cells; Q05BA5; 16 h; decrease of EGFP signal, % at 10 µM; 0.01% of 290,000 active; AID 1984, 2009;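 active = EGFP signal decrease of at least 30% at 10 µM or well 3 SD below plate mean, unless failing retest; inactive = the rest, including hits failing retest or dose response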
CHOP UPR activ: activators of apoptotic CHOP UPR arm, primary screen, cell-based, CHO-CHOP luciferase reporter, luminescence, uHTS; activation, % at 10 µM; UPR activation; percent of tunicamycin response over DMSO baseline; 0.34% of 330,000 active;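 active = at 10 µM dose, activation of 40% or more, normalized to positive control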
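System: CHO-CHOP luciferase reporter cell line | Buffer or medium: F12 medium containing 10% fetal bovine serum | Doses: One dose, 10 µM in 0.5% DMSO | Times: 6 h compound exposure at 37 °C after overnight seeding | Signal: Luciferase luminescence | Read-out: % activation vs tunicamycin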
XBP1 UPR activ: activators of adaptive XBP1 UPR arm, primary screen, cell-based, CHO-XBP1 luciferase reporter, luminescence, uHTS | IRE1-XBP1 UPR activation; percent of tunicamycin response, DMSO as zero | activation, % at 20 µM | 0.33% of 330,000 active;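 active = versus positive control, 20 µM dose yields 30% or more activation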
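Material: CHO-XBP1 cells stably carrying IRE1-XBP1-driven luciferase reporter / Amount: 1000 cells per well / Compound: 20 µM, 1% DMSO / Times: 6 h treatment, 37 °C / Detection: luciferase luminescence / Measure: % activation of reporter signal versus tunicamycin and DMSO controls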
Dynein transport: inhibitors of GR-EGFP nuclear translocation, primary screen, dynein cargo transport inhibitor project, imaging, high-content, 3617.4 mouse cells. 0.47% of 220,000 active. AID 1381, 2008. z-score, hits read low. test concentration mostly 20 µM; stimulated with dexamethasone, 1 µM; hits give low values;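 active = plate z-score of nuclear minus cytoplasmic receptor signal below a set negative limit, without overly bright fluorescence or cell loss, cut at about -3.5 in these data, passing the limit was not always enough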;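 also: z-score of nuclear minus cytoplasmic ring GR-EGFP intensity difference per well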
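Buffer or medium: tet-free, stripped-serum medium; reagent: dexamethasone at 1.0 µM final, 30 min; incubation: 48 h induction, 1 h compound, 30 min dex at 37 °C; measured by: formaldehyde fixation, Hoechst nuclear stain, 10x automated fluorescence imaging; read-out: nuclear-to-cytoplasmic GR-EGFP distribution per well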
B2AR ag: beta2AR agonists driving receptor internalization, primary screen, cell-based, FAP fluorogen, flow cytometry. 0.43% of 340,000 active. Beta-2 adrenergic receptor (Homo sapiens), P07550. Am2.2-beta2AR cells. response, % (test concentration not listed);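 active = response above a set limit, near 3 SD of response in nonfluorescent compounds, cut at about 42% in these data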
Target sequence (P07550 whole entry, looked up): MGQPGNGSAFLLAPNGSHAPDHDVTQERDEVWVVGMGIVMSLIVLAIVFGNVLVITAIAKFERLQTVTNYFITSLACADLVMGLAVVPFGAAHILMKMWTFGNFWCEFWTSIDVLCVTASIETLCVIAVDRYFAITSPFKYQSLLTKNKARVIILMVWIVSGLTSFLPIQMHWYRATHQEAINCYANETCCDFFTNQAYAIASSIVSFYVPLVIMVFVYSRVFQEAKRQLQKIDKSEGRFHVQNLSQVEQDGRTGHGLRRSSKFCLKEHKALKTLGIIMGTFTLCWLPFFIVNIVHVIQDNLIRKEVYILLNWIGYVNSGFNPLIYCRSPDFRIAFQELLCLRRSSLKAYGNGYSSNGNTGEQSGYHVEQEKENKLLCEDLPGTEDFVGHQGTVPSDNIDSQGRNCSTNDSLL
CHOP inh: inhibitors of CHOP promoter induction, primary screen, cell-based, unfolded protein response, luciferase reporter | CHO-K1 CHOP-promoter luciferase, tunicamycin-induced, 15-18 h | AID 2732, 2010 | inhibition, % at 10 µM | 3.8% of 220,000 active;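 active = compounds that reduced the stress-induced luciferase reporter signal by more than about 70% of percent inhibition, limit read from the data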
B2AR ag CP1: beta2AR agonists via receptor internalization, confirmation, cell-based, FAP fluorogen, flow cytometry, single point, cherry pick 1. Am2.2-beta2AR cells, FAP surface receptor; hits give low values. shares compounds with B2AR ag. 25% of 1,100 active. percent response (surface receptor), % at 10 µM. AID 540358, 2011;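 active = surface receptor percent response at or below 58%, roughly 3 SD from nonfluorescent compounds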
B2AR FAP counter: counter-screen for beta-2AR agonists: fluorescence in Am2.2 cells; shares compounds with B2AR ag; FAP fluorogen flow cytometry, fluorescence counterscreen; hits give low values; calls only at 10 µM; 1,100 tested, under 10 active; AID 588765;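 active = percent response below a set limit in fluorescence channel 1 and below 50% in channel 8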
Hits are given with their value; – = inactive; · = not tested or not shown. The entries come from a sample that favours hits as a whole.

SMILES	p-CIP stab down	CHOP UPR activ	XBP1 UPR activ	Dynein transport	B2AR ag	CHOP inh	B2AR ag CP1	B2AR FAP counter
COc1cc(NC(=O)c2ccco2)c(OC)cc1NC(=O)c1cc(OC)c(OC)c(OC)c1	–	–	–	–	–	–	–	–
COC(=O)c1ccc2c(=O)[nH]c(CSc3nc(-c4ccc(F)cc4)cs3)nc2c1	–	–	–	–	63.5	–	–	–
O=C(Nc1ccc(S(=O)(=O)Nc2nccs2)cc1)c1cccc(N2C(=O)c3ccccc3C2=O)c1	–	–	–	–	–	–	–	–
O=C(COc1ccc(S(=O)(=O)N2CCOCC2)cc1)Nc1ccccc1F	·	–	–	·	–	·	–	–
CC1=C(/C=C/C(C)=C/C=C/C(C)=C\C(=O)O)C(C)(C)CCC1	·	–	–	·	–	–	·	·
COc1ccccc1C(=O)Nc1ccc2oc(-c3ccc(F)cc3)nc2c1	–	–	–	–	–	–	–	–
CN(C)C(CNC(=O)CCCN1C(=O)c2cccc3cccc(c23)C1=O)c1ccccc1 (stereo unspecified)	–	–	–	·	–	·	·	·
O=C(Nc1ccc(S(=O)(=O)N2CCCCC2c2cccnc2)cc1)c1ccccc1F (stereo unspecified)	–	–	–	–	–	–	–	–
Cc1ccc(S(=O)(=O)N(Cc2cccnc2)Cc2cc3ccccc3[nH]c2=O)cc1	–	–	–	·	–	·	–	–
CC1=C(SCCC#N)S/C(=C2\SC(C)=C(SCCC#N)S2)S1	–	–	–	–	–	–	·	·
COc1cc(-c2cccs2)cc(=O)c2c(C)oc(C)c12	–	–	–	–	–	–	–	–
Clc1ccccc1Cc1noc(CN2CCCCC2CCc2ccccn2)n1 (stereo unspecified)	–	–	–	–	–	–	·	·
CCCCc1ccc(NC(=O)CSc2nc(=O)n(CCN(CC)CC)c3c2CCCC3)cc1	·	–	–	·	43.3	·	–	–
O=C(COc1ccc(S(=O)(=O)N2CCOCC2)cc1)Nc1ccccc1Cl	–	–	–	·	–	·	–	–
Cc1c(OCC(=O)NCCN2CCOCC2)ccc2c(-c3ccccc3)cc(=O)oc12	–	–	–	·	–	·	·	·
COc1cc(CNCCO)cc(Cl)c1OCc1ccccc1Cl	–	–	–	–	48.1	–	–	–
